Assay outcomes as filed in PubChem.
PLAP act: PLAP enzyme activators, biochemical, luminescence, HTS. Alkaline phosphatase, placental type (Homo sapiens), P05187. purified PLAP enzyme, luminescent substrate read-out; hits give high values. activation fold at 20 µM. actives 1.2% (n = 96,000); in the data active means activation fold above about 2
PostGolgi ctrl: growth inhibition of yeast control strain, primary screen, counter-screen for post-Golgi transport modulator project. inhibition, % at 10 µM. AID 738, 2007. efflux-deficient yeast background strain, growth absorbance A615, 16 h. actives 5% (n = 98,000)
PostGolgi yeast: phenotypic screen on post-Golgi transport, primary screen. inhibition, % at 10 µM. AID 739, 2007. actives 0.9% (n = 98,000). post-Golgi transport phenotypic cell assay;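 further: yeast cells grown in 1536-well plates; yeast grown about 18 h at 30C before absorbance read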
HePTP inh: inhibitors of human HePTP phosphatase, primary screen, biochemical, absorbance, leukemia target. recombinant HePTP phosphatase activity, OD absorbance. inhibition, % at 20 µM. actives 0.64% (n = 110,000); in the data active means inhibition above about 50%;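 further: plate controls were vehicle for no effect and reference inhibitor for full effect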
Target sequence (P35236 whole entry, looked up): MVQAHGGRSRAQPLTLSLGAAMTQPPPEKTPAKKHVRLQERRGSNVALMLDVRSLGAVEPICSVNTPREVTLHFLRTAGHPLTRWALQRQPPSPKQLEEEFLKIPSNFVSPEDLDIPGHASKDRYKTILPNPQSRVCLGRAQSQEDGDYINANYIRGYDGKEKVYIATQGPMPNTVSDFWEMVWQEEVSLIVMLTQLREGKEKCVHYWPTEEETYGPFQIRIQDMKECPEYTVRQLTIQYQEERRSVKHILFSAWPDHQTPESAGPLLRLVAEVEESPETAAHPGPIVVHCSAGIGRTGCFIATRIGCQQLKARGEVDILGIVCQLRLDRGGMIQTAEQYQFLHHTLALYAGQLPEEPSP
Ecoli tolC: growth inhibitors of E. coli tolC mutant, primary screen, strain BW25113 ΔtolC::kan, 384-well; OD615; growth inhibition, % at 10 µM (by protocol); actives 2.2% (n = 65,000); AID 573, 2007;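 active means growth inhibition at or above a cutoff equal to the mean over every tested compound plus 3 SD, cut at about 60% in these data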;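 further: growth measured after 20 h incubation at 37 °C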
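Test system: tolC-deleted E. coli BW25113; medium: LB with kanamycin 50 µg/mL; compound: single-point testing at 10 µM; incubation: 20 h compound exposure of bacteria at 37 °C; signal: OD at 615 nm; evaluation: growth inhibition in percent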
Ecoli WT expand: growth inhibitors of wild-type E. coli, primary screen, strain BW25113, expanded library, OD600 | AID 710, 2007 | OD600 absorbance | actives 0.15% (n = 98,000) | growth inhibition, % at 100 µM;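 active means growth inhibition above about 50% at one test dose, limit read from the data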;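 further: growth measured after 20 h incubation at 37 °C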
* hit, by the source's call. Only some compounds are listed: those with a hit (about 5.4% of all), similar ones and a draw of the others. Unless noted, no stated cut-off is given here; in the data, active means inhibition above about 30%; inactive means the rest.

O=C1CC(SC(=Nc2ccccc2)Nc2ccccc2)C(=O)N1c1ccc(Cl)cc1 (stereo not drawn) was read as PLAP act 1, PostGolgi ctrl 0, PostGolgi yeast -3 and Ecoli WT expand -6.
For COc1cccc(NC(=S)NNC(=O)c2c([N+](=O)[O-])c(C)nn2C)c1 the results were PLAP act 2.1*, PostGolgi ctrl 8, PostGolgi yeast -2 and Ecoli WT expand 2.
Screening Clc1c(CSc2nc3ccccc3o2)nc2sccn12 returned PLAP act 0.8, PostGolgi ctrl 36*, PostGolgi yeast -2, HePTP inh 13, Ecoli tolC 19 and Ecoli WT expand 0.
O=C(COc1ccccc1F)NC1CCN(Cc2ccccc2)CC1 was read as PLAP act 1.6, PostGolgi ctrl 28, PostGolgi yeast 54* and Ecoli WT expand 0.
`Cc1ccc(-c2ccccc2)n1-c1ccc(O)c(C(=O)O)c1` gave HePTP inh 96*.
Cn1c(Sc2ccc(Br)cc2)c(C=O)c2ccccc21 was read as PLAP act 1.1, PostGolgi ctrl 32*, PostGolgi yeast -2 and Ecoli WT expand -17.
`c1ccc2c(c1)ncn2CCN1CCCCC1` gave HePTP inh 2.
Cc1onc(-c2ccccc2Cl)c1C(=O)N1CCN(c2cccc(Cl)c2)CC1 was read as PLAP act 1.2, PostGolgi ctrl -7, PostGolgi yeast 20, HePTP inh 6, Ecoli tolC 9 and Ecoli WT expand 4.
Screening O=C(OCc1nc2ccccc2s1)C1CCN(S(=O)(=O)c2cccs2)CC1 returned PLAP act 0.9, PostGolgi ctrl 16, PostGolgi yeast 14, HePTP inh -2, Ecoli tolC 6 and Ecoli WT expand -13.
For CC(=O)Cc1nsc(NC(=O)c2cccs2)n1 the results were PLAP act 1.2, PostGolgi ctrl 7, PostGolgi yeast 4 and Ecoli WT expand -13.
Screening Cc1ccc(C(=O)NNC(=O)C2CCN(Cc3ccccc3)CC2)cc1 returned PLAP act 2.1*, PostGolgi ctrl -5, PostGolgi yeast -5 and Ecoli WT expand 7.
Screening COc1cccc(OCC(O)CN(CCO)Cc2ccccc2)c1 (stereo not drawn) returned PLAP act 1.1, PostGolgi ctrl 6, PostGolgi yeast -8, HePTP inh 0, Ecoli tolC -6 and Ecoli WT expand -2.
`COc1cc(Br)cc(/C=C2/C(=O)NN(c3ccccc3)C2=O)c1O` gave HePTP inh -12.
CC(C)Oc1ccc(CNC2CCOC(C)(C)C2)cc1 (stereo not drawn) was read as PLAP act 1.3, PostGolgi ctrl 42*, PostGolgi yeast 1, HePTP inh 14, Ecoli tolC -35 and Ecoli WT expand -8.
Screening Cc1ccccc1-c1cc(-c2ccccc2O)n[nH]1 returned PLAP act 1.3, PostGolgi ctrl 52*, PostGolgi yeast 0, HePTP inh 4, Ecoli tolC 100* and Ecoli WT expand 26.
Screening O=C1c2cccc3c([N+](=O)[O-])ccc(c23)C(=O)N1c1ccccn1 returned PLAP act 1.1, PostGolgi ctrl 19, PostGolgi yeast 18 and Ecoli WT expand 4.
O=C(c1ccc([N+](=O)[O-])cc1)N1CCN(C2CCN(Cc3ccccc3)CC2)CC1 was read as HePTP inh 2.
CCOC(=O)C(C)Sc1nnc(Cc2cc(=O)[nH]c(=O)[nH]2)n1-c1cccc(OC)c1 (stereo not drawn) was read as PLAP act 1.3, PostGolgi ctrl 32*, PostGolgi yeast 2, HePTP inh 3, Ecoli tolC -9 and Ecoli WT expand 7.
Screening CCc1ccc2oc(-c3cc(N=Cc4cccc(OC)c4O)ccc3O)nc2c1 returned PLAP act 1.3, PostGolgi ctrl 33*, PostGolgi yeast 9, HePTP inh 8, Ecoli tolC 5 and Ecoli WT expand -6.
For O=C(CSc1ncc(-c2ccc(F)cc2)n1Cc1ccco1)Nc1ccc2c(c1)OCO2 the results were PLAP act 0.8, PostGolgi ctrl 31*, PostGolgi yeast 19, HePTP inh 8, Ecoli tolC 70* and Ecoli WT expand 2.
For Oc1ccc2ccccc2c1C=Nc1ccc2oc(-c3ccccc3Br)nc2c1 the results were HePTP inh -18.
Screening COc1ccc(NS(=O)(=O)c2ccc(OC)c(OC)c2)cc1 returned HePTP inh -11.
`O=C1C(Cl)=C(N2CCCCC2)C(=O)N1c1ccccc1Cl` gave PLAP act 1, PostGolgi ctrl 22, PostGolgi yeast -2, HePTP inh 9, Ecoli tolC -7 and Ecoli WT expand 4.
`CC(C)c1nc(N2CCN(C(=O)c3ccccc3)CC2)c(C#N)c2c1COC(C)(C)C2` gave PLAP act 1.5, PostGolgi ctrl 18, PostGolgi yeast 20, HePTP inh -3, Ecoli tolC 34 and Ecoli WT expand -7.
`C=CCn1c(C)cc(C(=O)CSc2nnc(NCc3ccccc3)s2)c1C` gave PostGolgi ctrl 96*, PostGolgi yeast 62*, HePTP inh -2, Ecoli tolC 42 and Ecoli WT expand -21.
Screening CC(=O)N/N=C/c1cc(C)n(-c2cc(Cl)ccc2Cl)c1C returned HePTP inh 3.
`O=S(=O)(c1ccc2c(c1)OCCO2)N1CCN(Cc2ccc3c(c2)OCO3)CC1` gave PLAP act 0.8, PostGolgi ctrl 31*, PostGolgi yeast 0, HePTP inh 7, Ecoli tolC 6 and Ecoli WT expand -8.
`Clc1ccc(Oc2nc(Oc3ccc(Cl)cc3)nc(N3CCOCC3)n2)cc1` gave PLAP act 1, PostGolgi ctrl -1, PostGolgi yeast 3, HePTP inh 5, Ecoli tolC 48 and Ecoli WT expand -16.
`CCOc1nc(C)ccc1-c1noc(-c2ccccc2OC)n1` gave PLAP act 1, PostGolgi ctrl 9, PostGolgi yeast 4, HePTP inh -1, Ecoli tolC 7 and Ecoli WT expand 5.
O=C(OCc1ccc2c(c1)OCO2)c1cccc(S(=O)(=O)N2CCCCC2)c1 was read as PLAP act 1.5, PostGolgi ctrl 38*, PostGolgi yeast -5 and Ecoli WT expand -15.
For Cc1cccc(NS(=O)(=O)c2ccc3c(c2)OCCO3)c1 the results were PLAP act 1.2, PostGolgi ctrl -1, PostGolgi yeast 16 and Ecoli WT expand 9.
For CCc1nc2sc3ccccc3c(=O)c2c(=O)n1CCOC the results were PLAP act 1.1, PostGolgi ctrl -20, PostGolgi yeast -10 and Ecoli WT expand 4.
`CC(=O)Nc1ccc(-c2nnc(SCC(=O)Nc3ccc4c(c3)oc3ccccc34)n2C)cc1` gave PLAP act 1.2, PostGolgi ctrl 5, PostGolgi yeast -6 and Ecoli WT expand 1.
`Cc1ccc2oc(-c3ccc(NC(=O)c4cccnc4)cc3)nc2c1` gave PLAP act 1.4, PostGolgi ctrl 66*, PostGolgi yeast -7, HePTP inh -12, Ecoli tolC 10 and Ecoli WT expand -2.
O=C(O)C1Nc2ccc3ccccc3c2C2C=CCC12 (stereo not drawn) was read as HePTP inh 102*.
